Reference: ChEMBL document CHEMBL4219099, “Design, synthesis and biological evaluation of novel 7-azaspiro[3.5]nonane derivatives as GPR119 agonists” (Bioorg Med Chem, 2018)
pEC50, pIC50: −log10 of the molar value. Values after ≈ are worked out from the molar mass of the structure shown.

Experiments:
[1] = target: T1, Glucose-dependent insulinotropic receptor (Homo sapiens, UniProt Q8TDV5); assay: Agonist activity at human GPR119 expressed in Flp-In-T-Rex-HEK293 cells assessed as increase in intracellular cAMP level after 30 mins by HTRF assay; type: functional, cell-based
T1 sequence (Q8TDV5 whole entry): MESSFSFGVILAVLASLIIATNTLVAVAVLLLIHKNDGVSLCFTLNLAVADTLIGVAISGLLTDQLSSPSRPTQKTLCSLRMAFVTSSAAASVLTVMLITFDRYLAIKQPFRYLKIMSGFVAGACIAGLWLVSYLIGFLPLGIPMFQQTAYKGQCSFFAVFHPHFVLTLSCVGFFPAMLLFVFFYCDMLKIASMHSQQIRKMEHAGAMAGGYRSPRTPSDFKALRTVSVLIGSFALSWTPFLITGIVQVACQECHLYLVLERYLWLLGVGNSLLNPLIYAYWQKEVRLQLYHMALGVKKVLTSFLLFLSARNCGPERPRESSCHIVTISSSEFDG
In short: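 Flp-In-T-Rex-HEK293 cells overexpressing human GPR119, tetracycline-induced 24 h, plated at 5000 cells/well in D-MEM with 1 mM IBMX and 0.01% BSA, then exposed to compound 30 min at 37 °C. cAMP read with HiRange HTRF kit. Basal cAMP subtracted from stimulated level; EC50 taken as concentration giving 50% of maximal response, fitted from dose-response curves.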

[2] = Solubility of the compound in fasted state simulated intestinal fluid incubated for 2 hrs in shaker and subsequently incubated at 37 degC for 22 hrs in water bath by HPLC analysis; type: physicochemical
In short: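 FaSSIF (pH 6.5) with excess compound shaken at 25 °C for 2 h, then held at 37 °C for 22 h. Centrifuged at 3000 and 11000 rpm, 10 min. Supernatant diluted with 50% aqueous acetonitrile or acetonitrile/methanol 1:1. Concentration by reversed-phase HPLC: 0.1% phosphoric acid/acetonitrile, column 40 °C, UV 210 nm.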

[3] = Aqueous solubility of the compound in pH 6.8 phosphate buffer after 24 hrs by HPLC analysis; type: physicochemical
In short: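 Excess solid shaken in pH 6.8 phosphate buffer at 25 °C for 24 h. Suspension centrifuged at 3000 and 11000 rpm, 10 min each. Supernatant diluted in 50% aqueous acetonitrile and quantified by reversed-phase HPLC (0.1% phosphoric acid/acetonitrile, column 40 °C, UV 210 nm).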

[4] = Clearance in Sprague-Dawley rat plasma at 3 mg/kg, iv or 10 mg/kg, po by liquid chromatography-tandem mass spectrometry analysis; type: ADME, organism-based
In short: (§1)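 Fasted male SD rats given a single dose, iv 3 mg/kg in 20% 2-hydroxypropyl-β-cyclodextrin or po 10 mg/kg in 0.5% methylcellulose with 0.1% Tween80. Tail-vein blood taken at time points and spun to plasma. Analyte quantified by LC-MS/MS; parameters from non-compartmental analysis.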

[5] = Oral bioavailability in Sprague-Dawley rat plasma at 10 mg/kg by liquid chromatography-tandem mass spectrometry analysis; type: ADME, organism-based; in short: as §1
Cytochrome P450 3A4 = Cytochrome P450 3A4 (Homo sapiens, UniProt P08684); assay: Inhibition of CYP3A4 in human liver microsomes; type: ADME
Cytochrome P450 2D6 = Cytochrome P450 2D6 (Homo sapiens, UniProt P10635); assay: Inhibition of CYP2D6 in human liver microsomes; type: ADME
[6] = Volume of distribution at steady state in Sprague-Dawley rat plasma at 3 mg/kg, iv by liquid chromatography-tandem mass spectrometry analysis; type: ADME, organism-based; settings: read-out: Vdss; in short: as §1
Rattus norvegicus [7] = assay: Antidiabetic activity in Zucker diabetic rat assessed as reduction in plasma glucose AUC (0 to 2 hrs) at 30 mg/kg, po pretreated for 30 mins followed by glucose challenge by oGTT assay relative to control; type: functional; design: scale not given: the % may be the effect or the level left
In short: (§2)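 Male Zucker diabetic fatty and lean rats, 9 weeks old, fasted overnight. Dosed orally in 20 w/v% HP-β-CD; 30 min later given oral glucose at 2 g/kg. Tail-vein plasma glucose followed over 2 h by glucose assay kit. Glucose excursion expressed as ΔAUC 0–2 h versus vehicle; mean ± SE, Welch's t-test.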

Rattus norvegicus [8] = assay: Antidiabetic activity in Zucker diabetic rat assessed as reduction in plasma glucose AUC (0 to 2 hrs) at 10 mg/kg, po pretreated for 30 mins followed by glucose challenge by oGTT assay relative to control; type: functional; design: scale not given: the % may be the effect or the level left; in short: as §2
[9] = Half life in Sprague-Dawley rat plasma at 3 mg/kg, iv by liquid chromatography-tandem mass spectrometry analysis; type: ADME, organism-based; in short: as §1
[10] = AUC (0 to t) in Sprague-Dawley rat plasma at 10 mg/kg, po by liquid chromatography-tandem mass spectrometry analysis; type: ADME, organism-based; in short: as §1
Cytochrome P450 1A2 = target: T2, Cytochrome P450 1A2 (Homo sapiens, UniProt P05177); assay: Inhibition of CYP1A2 in human liver microsomes; type: ADME
T2 sequence (P05177 whole entry): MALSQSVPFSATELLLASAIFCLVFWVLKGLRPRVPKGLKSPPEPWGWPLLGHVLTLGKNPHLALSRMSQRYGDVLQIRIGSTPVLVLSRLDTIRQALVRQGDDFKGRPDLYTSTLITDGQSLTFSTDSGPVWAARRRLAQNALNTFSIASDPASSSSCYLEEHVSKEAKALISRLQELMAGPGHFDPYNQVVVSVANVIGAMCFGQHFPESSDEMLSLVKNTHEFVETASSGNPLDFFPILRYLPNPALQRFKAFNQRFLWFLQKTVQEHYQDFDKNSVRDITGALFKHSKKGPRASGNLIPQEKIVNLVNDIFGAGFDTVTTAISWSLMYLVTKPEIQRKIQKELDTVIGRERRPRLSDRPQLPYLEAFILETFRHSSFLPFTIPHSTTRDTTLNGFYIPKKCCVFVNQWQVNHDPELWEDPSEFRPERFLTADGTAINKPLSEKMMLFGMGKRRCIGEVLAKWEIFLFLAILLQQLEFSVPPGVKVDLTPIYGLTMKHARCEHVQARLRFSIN

Cytochrome P450 2C19 = Cytochrome P450 2C19 (Homo sapiens, UniProt P33261); assay: Inhibition of CYP2C19 in human liver microsomes; type: ADME; settings: for pIC50: read-out: IC50
Cytochrome P450 2C9 = Cytochrome P450 2C9 (Homo sapiens, UniProt P11712); assay: Inhibition of CYP2C9 in human liver microsomes; type: ADME; settings: for pIC50: read-out: IC50
Cytochrome P450 2C9, sequence (P11712 whole entry): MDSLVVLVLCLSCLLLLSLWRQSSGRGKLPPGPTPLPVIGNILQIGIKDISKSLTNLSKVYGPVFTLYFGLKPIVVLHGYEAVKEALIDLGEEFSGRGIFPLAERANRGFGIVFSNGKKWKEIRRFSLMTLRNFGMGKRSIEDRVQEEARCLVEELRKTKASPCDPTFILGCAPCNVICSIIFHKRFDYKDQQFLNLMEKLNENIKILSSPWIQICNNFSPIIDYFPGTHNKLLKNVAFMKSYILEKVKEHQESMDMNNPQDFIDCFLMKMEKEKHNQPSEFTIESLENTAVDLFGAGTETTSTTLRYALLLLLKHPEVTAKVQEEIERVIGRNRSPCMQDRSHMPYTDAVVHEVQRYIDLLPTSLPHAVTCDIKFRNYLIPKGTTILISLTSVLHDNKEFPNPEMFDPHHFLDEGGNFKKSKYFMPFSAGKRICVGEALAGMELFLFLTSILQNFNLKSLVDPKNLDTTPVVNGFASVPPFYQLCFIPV

Cytochrome P450 2C19, sequence (P33261 whole entry): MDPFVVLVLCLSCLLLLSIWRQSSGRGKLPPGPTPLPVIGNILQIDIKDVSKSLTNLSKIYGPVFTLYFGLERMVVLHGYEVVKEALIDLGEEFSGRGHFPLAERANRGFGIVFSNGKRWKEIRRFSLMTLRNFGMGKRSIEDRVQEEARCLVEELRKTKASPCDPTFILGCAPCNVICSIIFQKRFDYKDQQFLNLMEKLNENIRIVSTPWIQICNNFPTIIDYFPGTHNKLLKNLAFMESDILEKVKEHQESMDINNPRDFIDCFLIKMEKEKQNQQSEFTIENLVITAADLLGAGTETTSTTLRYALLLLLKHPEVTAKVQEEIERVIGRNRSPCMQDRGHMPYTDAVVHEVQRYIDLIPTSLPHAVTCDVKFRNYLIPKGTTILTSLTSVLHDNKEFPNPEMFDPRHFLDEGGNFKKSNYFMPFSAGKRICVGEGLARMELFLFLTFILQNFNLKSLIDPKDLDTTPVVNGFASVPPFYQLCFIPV
Cytochrome P450 3A4, sequence (P08684 whole entry): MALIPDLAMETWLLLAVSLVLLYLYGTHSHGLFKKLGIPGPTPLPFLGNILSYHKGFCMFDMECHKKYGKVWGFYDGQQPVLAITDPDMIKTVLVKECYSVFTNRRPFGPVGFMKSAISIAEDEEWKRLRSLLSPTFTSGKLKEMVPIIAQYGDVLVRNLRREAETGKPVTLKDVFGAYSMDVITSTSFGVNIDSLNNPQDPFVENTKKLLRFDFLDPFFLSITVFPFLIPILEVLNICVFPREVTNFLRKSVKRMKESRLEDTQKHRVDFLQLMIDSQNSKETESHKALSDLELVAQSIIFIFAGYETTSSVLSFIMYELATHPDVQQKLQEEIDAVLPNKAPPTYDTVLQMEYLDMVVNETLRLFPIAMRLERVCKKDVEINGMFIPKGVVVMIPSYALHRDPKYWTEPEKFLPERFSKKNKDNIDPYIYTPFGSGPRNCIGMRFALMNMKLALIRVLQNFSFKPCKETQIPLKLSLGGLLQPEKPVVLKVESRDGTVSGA
Cytochrome P450 2D6, sequence (P10635 whole entry): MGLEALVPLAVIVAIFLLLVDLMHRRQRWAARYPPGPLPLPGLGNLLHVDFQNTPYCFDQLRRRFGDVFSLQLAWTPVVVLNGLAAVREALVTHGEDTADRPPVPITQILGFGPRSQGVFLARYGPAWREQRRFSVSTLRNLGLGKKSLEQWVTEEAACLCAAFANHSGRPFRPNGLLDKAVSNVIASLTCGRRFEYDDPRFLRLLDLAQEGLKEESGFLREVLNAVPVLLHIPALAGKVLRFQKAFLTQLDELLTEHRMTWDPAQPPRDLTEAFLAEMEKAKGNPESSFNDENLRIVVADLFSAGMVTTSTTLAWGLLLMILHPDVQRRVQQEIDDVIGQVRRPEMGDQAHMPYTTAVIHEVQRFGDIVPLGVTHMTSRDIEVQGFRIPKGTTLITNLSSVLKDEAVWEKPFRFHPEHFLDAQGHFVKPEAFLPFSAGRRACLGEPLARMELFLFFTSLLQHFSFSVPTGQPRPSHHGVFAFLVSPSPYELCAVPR

pEC50 [1] | solubility at 24 h [2] | solubility at 24 h [3] | SMILES | other results
7.26 |  |  | CC(C)(C)OC(=O)N1CCC2(CCC(CCOc3ccc(S(C)(=O)=O)cc3)CC2)CC1 | 
6.81 |  |  | CC(C)(C)OC(=O)N1CCC2(CC1)CC(CCCCOc1ccc(S(C)(=O)=O)cc1)C2 | 
7.17 |  |  | CC(C)OC(=O)N1CCC2(CC1)CC(CCCOc1ccc(C(=O)N(C)C3CC3)c(F)c1)C2 | 
7.89 | 1.27 µg/mL (≈ 2.8 µM) | < 0.15 µg/mL | CC1(OC(=O)N2CCC3(CC2)CC(CCCOc2ccc(S(C)(=O)=O)c(F)c2)C3)CC1 | 
7.33 |  | 2.11 µg/mL (≈ 4.91 µM) | CC(C)OC(=O)N1CCC2(CC1)CC(CCCOc1ccc(C(=O)NC3CC3)nc1)C2 | 
6.08 |  |  | CC(C)(C)OC(=O)N1CCC2(CC1)CC2CCCOc1ccc(S(C)(=O)=O)cc1 (stereo unspecified) | 
6.91 |  |  | CCc1cnc(N2CCC3(CC2)CC(CCCOc2ccc(S(C)(=O)=O)c(F)c2)C3)nc1 | 
7.51 | 0.64 µg/mL (≈ 1.44 µM) | < 0.12 µg/mL | CCc1cnc(N2CCC3(CC2)CC(CCCOc2ccc(S(C)(=O)=O)cc2)C3)nc1 | 
5.59 |  |  | CC(C)(C)OC(=O)N1CCC2(CCC(CCCOc3ccc(S(C)(=O)=O)cc3)CC2)CC1 | 
7.32 | 18.4 µg/mL (≈ 39.7 µM) | 1.77 µg/mL (≈ 3.82 µM) | CC(C)OC(=O)N1CCC2(CC1)CC(CCCOc1ccc(C(=O)NCC(N)=O)c(F)c1)C2 | clearance [4]: 15.5 mL/min/kg; bioavailability [5]: 88.6%; IC50 (Cytochrome P450 3A4): Not Active; IC50 (Cytochrome P450 2D6): Not Active; Vd [6]: 1.01 L/kg; Activity (Rattus norvegicus [7]): 40.2%; Activity (Rattus norvegicus [8]): 34%; half-life [9]: 50.5 min; AUC(0-t) [10]: 9510 ng·h/mL; IC50 (Cytochrome P450 1A2): Not Active; IC50 (Cytochrome P450 2C19): Not Active; IC50 (Cytochrome P450 2C9): Not Active
6.65 |  |  | CCc1cnc(N2CCC3(CC2)CC(CCCOc2ccc(S(C)(=O)=O)cc2F)C3)nc1 | 
6.74 |  |  | CC(C)(C)OC(=O)N1CCC2(CC1)CC(CCOc1ccc(S(C)(=O)=O)cc1)C2 | 
7.40 |  | 1.89 µg/mL (≈ 4.09 µM) | CC(C)OC(=O)N1CCC2(CC1)CC(CCCOc1ccc(C(=O)N3CC(O)C3)c(F)c1)C2 | pIC50 (Cytochrome P450 2C19): > 5.00; pIC50 (Cytochrome P450 2C9): > 5.00
7.54 | 92.4 µg/mL (≈ 201 µM) | 3.85 µg/mL (≈ 8.36 µM) | CC(C)OC(=O)N1CCC2(CC1)CC(CCCOc1ccc(C(=O)N3CCCC3)c(F)c1)C2 | pIC50 (Cytochrome P450 1A2; read-out: IC50): > 5.00; pIC50 (Cytochrome P450 2C19): > 5.00; pIC50 (Cytochrome P450 2C9): > 5.00
7.47 |  | 3.43 µg/mL (≈ 7.68 µM) | CC(C)OC(=O)N1CCC2(CC1)CC(CCCOc1ccc(C(=O)N3CCC3)c(F)c1)C2 | pIC50 (Cytochrome P450 2C19): > 5.00; pIC50 (Cytochrome P450 2C9): > 5.00
7.64 | 7.65 µg/mL (≈ 16.4 µM) | < 0.14 µg/mL | CS(=O)(=O)c1ccc(OCCCC2CC3(CCN(C(=O)OC4CCCC4)CC3)C2)cc1F | 
6.46 |  |  | Cc1ccc(N2CCC3(CC2)CC(CCCOc2ccc(S(C)(=O)=O)cc2)C3)nc1 | 
8.05 |  |  | CC(C)(C)OC(=O)N1CCC2(CC1)CC(CCCOc1ccc(S(C)(=O)=O)c(F)c1)C2 | 
8.10 | 8.58 µg/mL (≈ 19.2 µM) | 0.21 µg/mL (≈ 0.47 µM) | CC(C)OC(=O)N1CCC2(CC1)CC(CCCOc1ccc(C(=O)NC3CC3)c(F)c1)C2 | 
7.20 |  | 2.24 µg/mL (≈ 5.21 µM) | CC(C)OC(=O)N1CCC2(CC1)CC(CCCOc1ccc(C(=O)NC3CC3)cn1)C2 | 
7.51 |  |  | CC(C)(C)COC(=O)N1CCC2(CC1)CC(CCCOc1ccc(S(C)(=O)=O)c(F)c1)C2 | 
7.28 |  |  | CC(C)OC(=O)N1CCC2(CC1)CC(CCCOc1ccc(C(N)=O)c(F)c1)C2 | 
7.15 | 7.09 µg/mL (≈ 16.7 µM) | 0.17 µg/mL (≈ 0.401 µM) | CC(C)OC(=O)N1CCC2(CC1)CC(CCCOc1ccc(S(C)(=O)=O)cc1)C2 | 
7.60 |  |  | CC(C)(C)OC(=O)N1CCC2(CC1)CC(CCCOc1ccc(S(C)(=O)=O)cc1F)C2 | 
7.85 | 3.48 µg/mL (≈ 7.95 µM) | < 0.13 µg/mL | CC(C)(C)OC(=O)N1CCC2(CC1)CC(CCCOc1ccc(S(C)(=O)=O)cc1)C2 | 
7.74 | 2.52 µg/mL (≈ 5.71 µM) | < 0.16 µg/mL | CC(C)OC(=O)N1CCC2(CC1)CC(CCCOc1ccc(S(C)(=O)=O)c(F)c1)C2 | 
7.46 | 2.51 µg/mL (≈ 5.61 µM) | < 0.13 µg/mL | CC(C)c1noc(N2CCC3(CC2)CC(CCCOc2ccc(S(C)(=O)=O)cc2)C3)n1 | 
5.62 |  |  | CC(C)(C)OC(=O)N1CCC2(CC1)CC2CCOc1ccc(S(C)(=O)=O)cc1 (stereo unspecified) | 
